Experimental data reported in ChEMBL document CHEMBL5058577, “EUbOPEN Chemogenomics Library 2 (Multiplex)” (2022).

System: Fibroblast
Test: Multiplex assay against human fibroblast
Format: toxicity, cell-based
Method in brief: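 On a CQ1 microscope at 37°C and 5% CO2, live cells were imaged after compound addition. They had been stained at seeding with Hoechst33342, BioTracker Green Microtubule Cytoskeleton Dye, MitoTracker Red and Annexin V Alexa Fluor 680. CellPathfinder machine-learning gating assigned cells to Hoechst high-intensity objects or normal cells, normal cells to healthy, pyknosed or fragmented nuclei, and pyknosed cells to mitotic or apoptotic. Tubulin, mitochondrial-mass and membrane-permeability phenotypes are per cents of healthy-nucleus cells.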

[1] = 12 h, 1 µM, compound concentration 1 uM, replicate 1
[2] = 12 h, 1 µM, compound concentration 1 uM, replicate 2
[3] = 12 h, 10 µM, compound concentration 10 uM, replicate 1
[4] = 12 h, 10 µM, compound concentration 10 uM, replicate 2
[5] = 24 h, 1 µM, compound concentration 1 uM, replicate 1
[6] = 24 h, 1 µM, compound concentration 1 uM, replicate 2
[7] = 24 h, 10 µM, compound concentration 10 uM, replicate 1
[8] = 24 h, 10 µM, compound concentration 10 uM, replicate 2
[9] = 48 h, 1 µM, compound concentration 1 uM, replicate 1
[10] = 48 h, 1 µM, compound concentration 1 uM, replicate 2
[11] = 48 h, 10 µM, compound concentration 10 uM, replicate 1
[12] = 48 h, 10 µM, compound concentration 10 uM, replicate 2

SMILES: CC1(COc2ccc3c(c2)ncn3-c2ccc3cccc(N4CCC(N)CC4)c3n2)COC1 [CRENOLANIB]
- Population Apoptotic (%) [1]: 61%
- Population Fragmented Nuclei (%) [1]: 27%
- Population Healthy Nuclei (%) [1]: 60%
- Population Hoechst High Intensity Objects (%) [1]: 2%
- Population Membrane Permeable-Phenotype (%) [1]: 0%
- Population Mitochondria Different-Phenotype (%) [1]: 4%
- Population Mitotic Cells (%) [1]: 38%
- Population Normal (%) [1]: 97%
- Population Pyknosed Nuclei (%) [1]: 12%
- Population Tubulin-Different-Phenotype (%) [1]: 48%
- Population Apoptotic (%) [2]: 18%
- Population Fragmented Nuclei (%) [2]: 33%
- Population Healthy Nuclei (%) [2]: 47%
- Population Hoechst High Intensity Objects (%) [2]: 4%
- Population Membrane Permeable-Phenotype (%) [2]: 7%
- Population Mitochondria Different-Phenotype (%) [2]: 9%
- Population Mitotic Cells (%) [2]: 81%
- Population Normal (%) [2]: 95%
- Population Pyknosed Nuclei (%) [2]: 18%
- Population Tubulin-Different-Phenotype (%) [2]: 67%
- Population Apoptotic (%) [3]: 33%
- Population Fragmented Nuclei (%) [3]: 21%
- Population Healthy Nuclei (%) [3]: 48%
- Population Hoechst High Intensity Objects (%) [3]: 4%
- Population Membrane Permeable-Phenotype (%) [3]: 2%
- Population Mitochondria Different-Phenotype (%) [3]: 6%
- Population Mitotic Cells (%) [3]: 66%
- Population Normal (%) [3]: 95%
- Population Pyknosed Nuclei (%) [3]: 30%
- Population Tubulin-Different-Phenotype (%) [3]: 43%
- Population Apoptotic (%) [4]: 34%
- Population Fragmented Nuclei (%) [4]: 29%
- Population Healthy Nuclei (%) [4]: 40%
- Population Hoechst High Intensity Objects (%) [4]: 13%
- Population Membrane Permeable-Phenotype (%) [4]: 6%
- Population Mitochondria Different-Phenotype (%) [4]: 9%
- Population Mitotic Cells (%) [4]: 65%
- Population Normal (%) [4]: 86%
- Population Tubulin-Different-Phenotype (%) [4]: 48%
- Population Apoptotic (%) [5]: 92%
- Population Fragmented Nuclei (%) [5]: 29%
- Population Healthy Nuclei (%) [5]: 60%
- Population Hoechst High Intensity Objects (%) [5]: 0%
- Population Membrane Permeable-Phenotype (%) [5]: 0%
- Population Mitochondria Different-Phenotype (%) [5]: 9%
- Population Mitotic Cells (%) [5]: 7%
- Population Normal (%) [5]: 99%
- Population Pyknosed Nuclei (%) [5]: 9%
- Population Tubulin-Different-Phenotype (%) [5]: 61%
- Population Apoptotic (%) [6]: 50%
- Population Fragmented Nuclei (%) [6]: 41%
- Population Healthy Nuclei (%) [6]: 48%
- Population Hoechst High Intensity Objects (%) [6]: 1%
- Population Membrane Permeable-Phenotype (%) [6]: 4%
- Population Mitotic Cells (%) [6]: 50%
- Population Normal (%) [6]: 98%
- Population Pyknosed Nuclei (%) [6]: 10%
- Population Tubulin-Different-Phenotype (%) [6]: 63%
- Population Apoptotic (%) [7]: 36%
- Population Fragmented Nuclei (%) [7]: 23%
- Population Healthy Nuclei (%) [7]: 51%
- Population Hoechst High Intensity Objects (%) [7]: 16%
- Population Membrane Permeable-Phenotype (%) [7]: 0%
- Population Mitochondria Different-Phenotype (%) [7]: 8%
- Population Mitotic Cells (%) [7]: 63%
- Population Normal (%) [7]: 83%
- Population Pyknosed Nuclei (%) [7]: 24%
- Population Tubulin-Different-Phenotype (%) [7]: 23%
- Population Apoptotic (%) [8]: 34%
- Population Fragmented Nuclei (%) [8]: 25%
- Population Healthy Nuclei (%) [8]: 46%
- Population Hoechst High Intensity Objects (%) [8]: 17%
- Population Membrane Permeable-Phenotype (%) [8]: 6%
- Population Mitochondria Different-Phenotype (%) [8]: 6%
- Population Mitotic Cells (%) [8]: 65%
- Population Normal (%) [8]: 82%
- Population Pyknosed Nuclei (%) [8]: 28%
- Population Tubulin-Different-Phenotype (%) [8]: 38%
- Population Apoptotic (%) [9]: 75%
- Population Fragmented Nuclei (%) [9]: 32%
- Population Healthy Nuclei (%) [9]: 60%
- Population Hoechst High Intensity Objects (%) [9]: 1%
- Population Membrane Permeable-Phenotype (%) [9]: 0%
- Population Mitochondria Different-Phenotype (%) [9]: 8%
- Population Mitotic Cells (%) [9]: 25%
- Population Normal (%) [9]: 98%
- Population Pyknosed Nuclei (%) [9]: 7%
- Population Tubulin-Different-Phenotype (%) [9]: 55%
- Population Apoptotic (%) [10]: 20%
- Population Fragmented Nuclei (%) [10]: 44%
- Population Healthy Nuclei (%) [10]: 44%
- Population Hoechst High Intensity Objects (%) [10]: 0%
- Population Membrane Permeable-Phenotype (%) [10]: 5%
- Population Mitochondria Different-Phenotype (%) [10]: 7%
- Population Mitotic Cells (%) [10]: 80%
- Population Normal (%) [10]: 99%
- Population Pyknosed Nuclei (%) [10]: 12%
- Population Tubulin-Different-Phenotype (%) [10]: 74%
- Population Apoptotic (%) [11]: 42%
- Population Fragmented Nuclei (%) [11]: 16%
- Population Healthy Nuclei (%) [11]: 62%
- Population Hoechst High Intensity Objects (%) [11]: 24%
- Population Membrane Permeable-Phenotype (%) [11]: 1%
- Population Mitochondria Different-Phenotype (%) [11]: 6%
- Population Mitotic Cells (%) [11]: 57%
- Population Normal (%) [11]: 75%
- Population Pyknosed Nuclei (%) [11]: 21%
- Population Tubulin-Different-Phenotype (%) [11]: 23%
- Population Apoptotic (%) [12]: 37%
- Population Fragmented Nuclei (%) [12]: 23%
- Population Healthy Nuclei (%) [12]: 42%
- Population Hoechst High Intensity Objects (%) [12]: 21%
- Population Mitotic Cells (%) [12]: 62%
- Population Normal (%) [12]: 78%
- Population Pyknosed Nuclei (%) [12]: 33%
- Population Tubulin-Different-Phenotype (%) [12]: 27%

SMILES: CN(C)CCCc1cc(C(=O)Nc2ccc(-c3ccncc3)cc2)ccc1O.Cl.Cl
- Population Apoptotic (%) [1]: 31%
- Population Fragmented Nuclei (%) [1]: 15%
- Population Healthy Nuclei (%) [1]: 65%
- Population Hoechst High Intensity Objects (%) [1]: 4%
- Population Membrane Permeable-Phenotype (%) [1]: 0%
- Population Mitochondria Different-Phenotype (%) [1]: 7%
- Population Mitotic Cells (%) [1]: 68%
- Population Normal (%) [1]: 95%
- Population Pyknosed Nuclei (%) [1]: 18%
- Population Tubulin-Different-Phenotype (%) [1]: 22%
- Total Cell Count [1]: 122
- Population Apoptotic (%) [2]: 44%
- Population Fragmented Nuclei (%) [2]: 22%
- Population Healthy Nuclei (%) [2]: 52%
- Population Hoechst High Intensity Objects (%) [2]: 2%
- Population Membrane Permeable-Phenotype (%) [2]: 4%
- Population Mitochondria Different-Phenotype (%) [2]: 4%
- Population Mitotic Cells (%) [2]: 55%
- Population Normal (%) [2]: 97%
- Population Pyknosed Nuclei (%) [2]: 24%
- Population Tubulin-Different-Phenotype (%) [2]: 40%
- Total Cell Count [2]: 120
- Population Apoptotic (%) [3]: 68%
- Population Fragmented Nuclei (%) [3]: 33%
- Population Healthy Nuclei (%) [3]: 58%
- Population Hoechst High Intensity Objects (%) [3]: 7%
- Population Membrane Permeable-Phenotype (%) [3]: 0%
- Population Mitochondria Different-Phenotype (%) [3]: 15%
- Population Mitotic Cells (%) [3]: 31%
- Population Normal (%) [3]: 92%
- Population Pyknosed Nuclei (%) [3]: 7%
- Population Tubulin-Different-Phenotype (%) [3]: 43%
- Total Cell Count [3]: 305
- Population Apoptotic (%) [4]: 48%
- Population Fragmented Nuclei (%) [4]: 31%
- Population Healthy Nuclei (%) [4]: 51%
- Population Hoechst High Intensity Objects (%) [4]: 4%
- Population Membrane Permeable-Phenotype (%) [4]: 4%
- Population Mitochondria Different-Phenotype (%) [4]: 6%
- Population Mitotic Cells (%) [4]: 51%
- Population Normal (%) [4]: 95%
- Population Pyknosed Nuclei (%) [4]: 17%
- Population Tubulin-Different-Phenotype (%) [4]: 45%
- Total Cell Count [4]: 236
- Population Apoptotic (%) [5]: 30%
- Population Fragmented Nuclei (%) [5]: 16%
- Population Healthy Nuclei (%) [5]: 66%
- Population Hoechst High Intensity Objects (%) [5]: 1%
- Population Membrane Permeable-Phenotype (%) [5]: 2%
- Population Mitochondria Different-Phenotype (%) [5]: 3%
- Population Mitotic Cells (%) [5]: 70%
- Population Normal (%) [5]: 98%
- Population Pyknosed Nuclei (%) [5]: 17%
- Population Tubulin-Different-Phenotype (%) [5]: 25%
- Total Cell Count [5]: 119
- Population Apoptotic (%) [6]: 37%
- Population Fragmented Nuclei (%) [6]: 22%
- Population Healthy Nuclei (%) [6]: 50%
- Population Hoechst High Intensity Objects (%) [6]: 4%
- Population Membrane Permeable-Phenotype (%) [6]: 1%
- Population Mitochondria Different-Phenotype (%) [6]: 7%
- Population Mitotic Cells (%) [6]: 62%
- Population Normal (%) [6]: 95%
- Population Pyknosed Nuclei (%) [6]: 27%
- Population Tubulin-Different-Phenotype (%) [6]: 45%
- Total Cell Count [6]: 111
- Population Apoptotic (%) [7]: 47%
- Population Fragmented Nuclei (%) [7]: 30%
- Population Healthy Nuclei (%) [7]: 63%
- Population Hoechst High Intensity Objects (%) [7]: 6%
- Population Membrane Permeable-Phenotype (%) [7]: 0%
- Population Mitochondria Different-Phenotype (%) [7]: 11%
- Population Mitotic Cells (%) [7]: 52%
- Population Normal (%) [7]: 93%
- Population Pyknosed Nuclei (%) [7]: 5%
- Population Tubulin-Different-Phenotype (%) [7]: 40%
- Total Cell Count [7]: 339
- Population Apoptotic (%) [8]: 42%
- Population Fragmented Nuclei (%) [8]: 31%
- Population Healthy Nuclei (%) [8]: 53%
- Population Hoechst High Intensity Objects (%) [8]: 4%
- Population Membrane Permeable-Phenotype (%) [8]: 5%
- Population Mitochondria Different-Phenotype (%) [8]: 5%
- Population Mitotic Cells (%) [8]: 57%
- Population Normal (%) [8]: 95%
- Population Pyknosed Nuclei (%) [8]: 14%
- Population Tubulin-Different-Phenotype (%) [8]: 42%
- Total Cell Count [8]: 242
- Population Apoptotic (%) [9]: 62%
- Population Fragmented Nuclei (%) [9]: 28%
- Population Healthy Nuclei (%) [9]: 59%
- Population Hoechst High Intensity Objects (%) [9]: 0%
- Population Membrane Permeable-Phenotype (%) [9]: 0%
- Population Mitochondria Different-Phenotype (%) [9]: 1%
- Population Mitotic Cells (%) [9]: 37%
- Population Normal (%) [9]: 99%
- Population Pyknosed Nuclei (%) [9]: 12%
- Population Tubulin-Different-Phenotype (%) [9]: 29%
- Total Cell Count [9]: 126
- Population Apoptotic (%) [10]: 50%
- Population Fragmented Nuclei (%) [10]: 23%
- Population Healthy Nuclei (%) [10]: 54%
- Population Hoechst High Intensity Objects (%) [10]: 8%
- Population Membrane Permeable-Phenotype (%) [10]: 1%
- Population Mitochondria Different-Phenotype (%) [10]: 5%
- Population Mitotic Cells (%) [10]: 50%
- Population Normal (%) [10]: 91%
- Population Pyknosed Nuclei (%) [10]: 21%
- Population Tubulin-Different-Phenotype (%) [10]: 46%
- Total Cell Count [10]: 111
- Population Apoptotic (%) [11]: 56%
- Population Fragmented Nuclei (%) [11]: 28%
- Population Healthy Nuclei (%) [11]: 60%
- Population Hoechst High Intensity Objects (%) [11]: 11%
- Population Membrane Permeable-Phenotype (%) [11]: 0%
- Population Mitochondria Different-Phenotype (%) [11]: 8%
- Population Mitotic Cells (%) [11]: 43%
- Population Normal (%) [11]: 88%
- Population Pyknosed Nuclei (%) [11]: 11%
- Population Tubulin-Different-Phenotype (%) [11]: 48%
- Total Cell Count [11]: 321
- Population Apoptotic (%) [12]: 51%
- Population Fragmented Nuclei (%) [12]: 35%
- Population Healthy Nuclei (%) [12]: 53%
- Population Hoechst High Intensity Objects (%) [12]: 2%
- Population Membrane Permeable-Phenotype (%) [12]: 3%
- Population Mitochondria Different-Phenotype (%) [12]: 2%
- Population Mitotic Cells (%) [12]: 48%
- Population Normal (%) [12]: 97%
- Population Pyknosed Nuclei (%) [12]: 10%
- Population Tubulin-Different-Phenotype (%) [12]: 39%
- Total Cell Count [12]: 261
